Screening results (PubChem)
A selection: hits, their analogues and other compounds. The true share with any hit is near 4.6%.
Arrestin-AP2 inh – inhibitors of beta-arrestin/AP2 binding, primary screen, biochemical, GPCR trafficking, flow cytometry; beta-arrestin 1 C-terminal peptide binding to AP2 beta2-adaptin appendage (human); FITC-arrestin peptide / GST-AP2 beads; AP2 beta2 appendage carries R879A mutation; inhibition, % at 10 µM; hit rate 0.31% among 340,000;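 active = inhibition above a set limit, near 3 SD of compounds lacking own fluorescence, cut at about 54% in these data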
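Material – AP2 appendage R879A on GSH beads · Buffer or medium – PBS with 0.05% Tween 20 and 0.1% BSA · Probe or stimulus – fluorescein-tagged arrestin peptide at 50 nM final · Incubation – compound with beads 12 min RT, then probe 1 h RT · Detection – high-throughput flow cytometry of beads, ex 488, em 535 nm · Evaluation – percent response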
NLRP3 yeast inh – NALP3 inflammasome inhibitors in reconstituted yeast, primary screen, luminescence, uHTS; inhibition, % at 10 µM; AID 2825, 2010; Yeast reconstituted NLRP3/ASC/caspase-1, beta-gal luminescence, 24 h; hit rate 0.39% among 330,000;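 active = inhibition of 50% or more; inactive = inhibition below 50%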
Pemphigus Ab inh – inhibitors of pemphigus antibody binding to DSG3, primary screen, biochemical, bead-based, flow cytometry, scFv-GFP | Desmoglein-3 (Homo sapiens), P32926 | DSG3-coupled beads, scFv-anti-DSG3-GFP binding; active compounds read low | hit rate 0.48% among 310,000 | binding (percent of control), % at 10 µM;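 active = binding more than 3 SD below its plate's average and above zero; inconclusive = below that plate limit but binding exactly zero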;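 also: hits lower antibody fragment binding to DSG3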
Target sequence (P32926 whole entry, looked up, the tested form may be a part): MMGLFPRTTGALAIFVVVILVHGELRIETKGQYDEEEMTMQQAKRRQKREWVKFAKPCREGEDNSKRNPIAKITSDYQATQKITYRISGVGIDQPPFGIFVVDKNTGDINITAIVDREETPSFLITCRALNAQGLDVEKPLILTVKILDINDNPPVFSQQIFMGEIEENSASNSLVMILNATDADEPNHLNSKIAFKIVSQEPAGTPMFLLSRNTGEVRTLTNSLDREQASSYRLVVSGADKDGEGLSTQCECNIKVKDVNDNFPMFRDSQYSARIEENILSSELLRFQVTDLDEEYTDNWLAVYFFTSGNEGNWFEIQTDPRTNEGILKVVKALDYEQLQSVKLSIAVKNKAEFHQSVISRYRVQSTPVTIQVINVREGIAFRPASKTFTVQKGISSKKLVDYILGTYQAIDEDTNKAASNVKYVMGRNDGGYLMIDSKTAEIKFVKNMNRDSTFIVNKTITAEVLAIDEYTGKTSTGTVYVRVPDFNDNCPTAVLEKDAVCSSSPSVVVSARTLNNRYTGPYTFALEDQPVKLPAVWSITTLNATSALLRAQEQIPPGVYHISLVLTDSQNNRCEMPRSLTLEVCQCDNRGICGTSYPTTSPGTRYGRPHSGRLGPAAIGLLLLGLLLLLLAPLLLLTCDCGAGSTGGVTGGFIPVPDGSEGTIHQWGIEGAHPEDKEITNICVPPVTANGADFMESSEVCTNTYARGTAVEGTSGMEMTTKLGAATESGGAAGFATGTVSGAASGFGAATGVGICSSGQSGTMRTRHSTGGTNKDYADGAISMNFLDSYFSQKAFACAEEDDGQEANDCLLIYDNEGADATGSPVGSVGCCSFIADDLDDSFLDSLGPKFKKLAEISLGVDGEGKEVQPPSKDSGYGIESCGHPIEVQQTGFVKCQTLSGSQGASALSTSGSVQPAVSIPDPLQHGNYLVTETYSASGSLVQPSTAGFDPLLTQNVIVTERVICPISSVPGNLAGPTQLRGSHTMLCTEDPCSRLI
NALP1 inh – NALP1 inflammasome inhibitors in reconstituted yeast, colorimetric, S. cerevisiae, triplicate retest; S. cerevisiae NALP1/ASC/caspase-1 growth, X-gal OD620, 72 h; hit rate 0.61% among 280,000; inhibition, % at 10 µM; in the data active = inhibition mostly above about 24%, no sharp cut-off; inactive = mostly below about 32%
ALR inh – inhibitors of human ALR sulfhydryl oxidase, primary screen, biochemical, H2O2 detection, HRP-luminol luminescence, single point; purified ALR, DTT oxidation; inhibition, % (test concentration not listed); hit rate 3.8% among 290,000; AID 485317, 2010;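 active = mean replicate inhibition above about 79%, with every replicate also reaching it, limit read from the data; inconclusive = only one of the two criteria met; inactive = mean below limit and not every replicate reaching it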
PolyA inhibitor – polyadenylation inhibitors in yeast reporter cells, primary screen, luminescence, S. cerevisiae; S. cerevisiae SKY197-pL101 polyadenylation reporter, beta-gal luminescence; efflux-impaired pdr1/pdr3 knockout yeast; score 100 = 6 SD above DMSO; activity score, % at 12 µM; hit rate 0.02% among 300,000;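 active = lowest replicate activity score at least 50, where 100 means six control SD above control mean; inconclusive = lowest score under 50 but half or more replicates reach 50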;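 also: yeast exposed to compound for 9 h at 30 °C; higher score means more reporter readthrough which indicates perturbed polyadenylation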
Arr-AP2 CP1 – inhibitors of arrestin peptide binding to AP2, confirmation, biochemical, cherry pick 1, flow cytometry beads; shares compounds with Arrestin-AP2 inh; GST-AP2 beads, FITC arrestin peptide binding; GST-fused beta2-adaptin appendage, R879A mutant; inhibition, % at 10 µM; hit rate 2% among 1,300; AID 504908, 2011;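 active = inhibition above a set limit, roughly 3 SD of non-fluorescent compound noise, cut at about 38% in these data; inactive = inhibition at or below that limit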;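 also: loss of bead fluorescence from 50 nM FITC arrestin peptide bound to appendage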
GST GSH counter – GST-fluorescein capture on glutathione beads, confirmation, artefact control for arrestin-AP2 inhibitor project, biochemical, cherry pick 1, flow cytometry; shares compounds with Arrestin-AP2 inh; GST-fluorescein binding to GSH beads, fluorescence, counter-screen; inhibition, % at 10 µM; hit rate 2% among 1,300; AID 588338, 2011;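 active = inhibition above 50%, about 3 SD of the inhibition seen with non-fluorescent compounds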;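 also: fluorescein maleimide labelled GST captured on 4 micron glutathione beads; higher means more loss of bead fluorescence from quenching or blocked binding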
Numbers stand for hits.

Results for CCC(C)CCN1CCN=C1Nc1ccccc1 (stereo unspecified) ?
Arrestin-AP2 inh: inactive; NLRP3 yeast inh: inactive; Pemphigus Ab inh: inactive; ALR inh: inactive

How did CC(=O)Nc1ccc(S(=O)(=O)NC(C(=O)O)C(C)O)cc1 (stereo unspecified) do in these assays?
Arrestin-AP2 inh: 54.5; NLRP3 yeast inh: inactive; Pemphigus Ab inh: inactive; PolyA inhibitor: inactive; Arr-AP2 CP1: inactive; GST GSH counter: inactive

How did CCn1c(=O)n(CC)c2cc(N3CCCC3)c(NC(=O)c3cc(Cl)ccc3OC)cc21 do in these assays?
Arrestin-AP2 inh: 54; NLRP3 yeast inh: inactive; Pemphigus Ab inh: inactive; NALP1 inh: inactive; ALR inh: inactive; PolyA inhibitor: inconclusive; Arr-AP2 CP1: inactive; GST GSH counter: inactive

What do the screens show for `Cc1cccc(C)c1NC(=O)CN(C)C(=O)c1cccc(NS(=O)(=O)c2ccccc2)c1`?
Arrestin-AP2 inh: 59; NLRP3 yeast inh: inactive; Pemphigus Ab inh: inactive; ALR inh: inactive; PolyA inhibitor: inactive; Arr-AP2 CP1: inactive; GST GSH counter: inactive

Results for COc1ccc(C)cc1NC(=O)CN1C(=O)COc2ccc(S(=O)(=O)N3CCOCC3)cc21 ?
Arrestin-AP2 inh: inactive; NLRP3 yeast inh: inactive; Pemphigus Ab inh: inactive; NALP1 inh: inactive; ALR inh: inactive; PolyA inhibitor: inactive

Results for Cc1ccc2[nH]c(=O)c3cc(C(=O)N(C)c4ccc(C)c(C)c4)sc3c2c1 ?
Arrestin-AP2 inh: 58; NLRP3 yeast inh: inactive; Pemphigus Ab inh: inactive; ALR inh: inactive; PolyA inhibitor: inactive; Arr-AP2 CP1: inactive; GST GSH counter: inactive

How did Cn1cccc1/C=N\NC(=O)C1COc2ccccc2O1 (stereo unspecified) do in these assays?
Arrestin-AP2 inh: inactive; NLRP3 yeast inh: inactive; Pemphigus Ab inh: inactive; NALP1 inh: inactive; ALR inh: inactive; PolyA inhibitor: inactive

How did CC1=CC(=O)C(C(C)C)=C/C1=N/OS(=O)(=O)c1ccccc1 do in these assays?
Arrestin-AP2 inh: inactive; NLRP3 yeast inh: inactive; Pemphigus Ab inh: inactive; NALP1 inh: inactive; PolyA inhibitor: inactive

Results for COc1ccc(-c2csc(NC(=O)CCNC(=O)c3ccco3)n2)cc1 ?
Pemphigus Ab inh: inactive

How did O=C(OCC(=O)N1CCN(Cc2ccccc2)CC1)c1cc(Cl)ccc1[N+](=O)[O-] do in these assays?
Arrestin-AP2 inh: inactive; NLRP3 yeast inh: inactive; Pemphigus Ab inh: inactive; ALR inh: inactive

How did Cc1ccc(OCCSc2nc3ccccc3n2CC(=O)O)cc1C do in these assays?
Arrestin-AP2 inh: 54; NLRP3 yeast inh: inactive; Pemphigus Ab inh: inactive; NALP1 inh: inactive; ALR inh: inactive; PolyA inhibitor: inactive; Arr-AP2 CP1: inactive; GST GSH counter: inactive

How did COc1ccc(NC(=S)Nc2ccc3nccnc3c2)cc1 do in these assays?
Arrestin-AP2 inh: inactive; Pemphigus Ab inh: inactive; NALP1 inh: inactive; ALR inh: inactive; PolyA inhibitor: inactive

What do the screens show for `O=S(=O)(Nc1cc(Sc2ncn[nH]2)c(O)c2ccccc12)c1ccccc1`?
Arrestin-AP2 inh: inactive; NLRP3 yeast inh: inactive; NALP1 inh: inactive

Results for CN(C)CCCNS(=O)(=O)c1cc(Cl)c(Cl)cc1Cl ?
Arrestin-AP2 inh: inactive; NLRP3 yeast inh: inactive; NALP1 inh: inactive; ALR inh: inactive; PolyA inhibitor: inactive

What do the screens show for `COc1ccc(OC)c(Nc2nc(-c3ccncc3)nc3ccccc23)c1`?
Arrestin-AP2 inh: inactive; NLRP3 yeast inh: inactive; Pemphigus Ab inh: inactive; NALP1 inh: inactive; ALR inh: inactive; PolyA inhibitor: inactive

How did O=S(OCCN1CCCC1)C(c1ccccc1)c1ccccc1 (stereo unspecified) do in these assays?
Arrestin-AP2 inh: inactive; Pemphigus Ab inh: inactive

How did COc1ccc(N2CCN(Cc3nc4c(c(=O)n(C)c(=O)n4C)n3Cc3cccc(C)c3)CC2)cc1 do in these assays?
Arrestin-AP2 inh: inactive; NLRP3 yeast inh: inactive; Pemphigus Ab inh: inactive; NALP1 inh: inactive; ALR inh: inactive; PolyA inhibitor: inactive

How did CC1(C)CC(=O)C2=C(C1)Nc1ccccc1NC2c1cc(Cl)ccc1O (stereo unspecified) do in these assays?
Arrestin-AP2 inh: inactive; NLRP3 yeast inh: inactive; Pemphigus Ab inh: inactive; NALP1 inh: inactive; PolyA inhibitor: inactive

What do the screens show for `C=CCSc1nnc(NC(=O)C2CC(=O)N(Cc3ccc(C)cc3)C2)s1` (stereo unspecified)?
Arrestin-AP2 inh: 56; NLRP3 yeast inh: inactive; ALR inh: inactive; Arr-AP2 CP1: inactive; GST GSH counter: inactive

How did COc1ccc(-c2csc(NC(=S)NC(=O)/C=C/c3ccco3)n2)cc1Br do in these assays?
Arrestin-AP2 inh: 88; NLRP3 yeast inh: inactive; Pemphigus Ab inh: inactive; NALP1 inh: inactive; ALR inh: inactive; PolyA inhibitor: inactive; Arr-AP2 CP1: inactive; GST GSH counter: inactive

How did COc1ccccc1C(=O)Nc1nnc(S(=O)(=O)N2CCCCC2)s1 do in these assays?
Arrestin-AP2 inh: 64; NLRP3 yeast inh: inactive; Pemphigus Ab inh: inactive; NALP1 inh: inactive; ALR inh: inactive; PolyA inhibitor: inactive; Arr-AP2 CP1: inactive; GST GSH counter: inactive

Results for O=C(CN(CC1CCCO1)S(=O)(=O)c1ccc(S(=O)(=O)NC2CC2)cc1)Nc1ccccc1 (stereo unspecified) ?
Arrestin-AP2 inh: inactive; NLRP3 yeast inh: inactive; Pemphigus Ab inh: inactive; NALP1 inh: inactive; ALR inh: inactive; PolyA inhibitor: inactive

How did CCOC(=O)C1=C(CN2CCN(C(=O)c3ccco3)CC2)NC(=O)NC1c1ccccc1 (stereo unspecified) do in these assays?
Arrestin-AP2 inh: inactive; NLRP3 yeast inh: inactive; NALP1 inh: inactive; ALR inh: inactive; PolyA inhibitor: inactive
